# An excerpt weighted towards active compounds, which were near 2.1% of everything screened.
# FN deposition inh – inhibitors of fibronectin matrix deposition, primary screen, AH1F cells, Alexa488-fibronectin fluorescence, plate reader; 350,000 compounds, 0.086% hits; AH1F fibroblasts, overnight; inhibition, % at 12.6 µM;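 active = mean inhibition across replicates of 30% or more, regardless of how many single replicates reach that level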;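 note: positive control wells lacked labelled fibronectin entirely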
#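 Measured by – fluorescence 485/525 nm · System – AH1F fibroblast monolayer, labelled fibronectin deposition · Amount – 10000 cells per well · Buffer or medium – serum-reduced DMEM (2% serum) · Doses – single dose, pinned · Also added – fluorescent fibronectin at 24 nM final · Schedule – 1 h cell attachment, overnight exposure to compound and label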
# ERp5 inh – inhibitors of ERp5-driven insulin aggregation, primary screen, biochemical, turbidity, absorbance 650 nm, single point | Protein disulfide-isomerase A6 (Homo sapiens), Q15084 | 90 min | inhibition, % at 9.99 µM | 350,000 compounds, 0.05% hits;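 active = mean replicate inhibition above about 25%, with every replicate also reaching it, limit read from the data, passing the limit was not always enough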
# Target sequence (Q15084 whole entry, looked up): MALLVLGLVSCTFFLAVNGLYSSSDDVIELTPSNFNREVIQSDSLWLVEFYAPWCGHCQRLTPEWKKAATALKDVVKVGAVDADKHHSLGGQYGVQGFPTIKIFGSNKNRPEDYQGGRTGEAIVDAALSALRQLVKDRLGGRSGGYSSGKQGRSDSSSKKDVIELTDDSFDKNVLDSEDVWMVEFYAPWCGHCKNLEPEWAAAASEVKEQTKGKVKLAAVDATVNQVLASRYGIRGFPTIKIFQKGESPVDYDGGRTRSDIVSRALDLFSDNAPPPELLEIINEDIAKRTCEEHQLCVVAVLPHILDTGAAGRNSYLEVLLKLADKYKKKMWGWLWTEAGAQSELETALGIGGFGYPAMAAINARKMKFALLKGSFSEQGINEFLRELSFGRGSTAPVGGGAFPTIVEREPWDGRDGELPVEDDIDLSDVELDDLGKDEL
# PDI turbidity – inhibitors of human PDI, primary screen, biochemical, turbidity, single point, plate reader | 350,000 compounds, 0.052% hits | inhibition, % at 10 µM | Protein disulfide-isomerase (Homo sapiens), P07237 | PDI insulin aggregation turbidity, A650, 90 min;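 active = mean inhibition across replicates of 30% or more, whatever share of single replicates reach that level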
# FGF22 binding-1 – binders of human FGF22 protein, primary screen, FGF22 synaptogenesis inhibitor project, biophysical, thermal shift, single point; recombinant FGF22 thermal shift, SYPRO orange fluorescence; percent of sucrose octasulfate shift, DMSO zero; activity (Tm shift, normalised), % at 9.99 µM; Fibroblast growth factor 22 (Homo sapiens), Q9HCT0; AID 651658, 2012; 340,000 compounds, 1.5% hits;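 active = mean Tm shift, scaled 0 neutral to 100 positive control, at about 1.3% or above, every replicate too, limit read from the data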
# Target sequence (Q9HCT0 whole entry, looked up): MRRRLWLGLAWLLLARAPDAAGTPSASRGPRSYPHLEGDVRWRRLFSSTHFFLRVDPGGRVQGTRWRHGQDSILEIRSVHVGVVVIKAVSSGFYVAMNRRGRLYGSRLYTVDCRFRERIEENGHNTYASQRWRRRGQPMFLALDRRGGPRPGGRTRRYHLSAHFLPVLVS
# ARNT TACC3 PPI – disruptors of ARNT/TACC3 protein interaction, primary screen, biochemical, AlphaScreen, single concentration | Transforming acidic coiled-coil-containing protein 3 (Homo sapiens), Q9Y6A5 | AlphaScreen His-ARNT PAS-B/GST-TACC3 binding, luminescence; TACC3 fragment carries E629A point mutation | inhibition, % at 9.99 µM | 390,000 compounds, 0.66% hits | AID 623870, 2012;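 active = mean inhibition of replicates at least 50% and at least half of replicates each reaching 50%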;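 note: 0% = complete ARNT plus TACC3 wells and 100% = ARNT alone without TACC3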
# MLL AF4-AF9 inh – inhibitors of AF4 peptide binding to AF9, primary screen, biochemical, AlphaScreen, biotin-AF4 peptide, FLAG-AF9, single point; Protein AF-9 (Homo sapiens), P42568; inhibition, % at 10 µM; 350,000 compounds, 0.47% hits;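 active = every replicate reaching a set inhibition limit, whatever the replicate mean, cut at about 25% in these data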;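 note: 0% = plate neutral control median and 100% = total signal loss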
# FGF22 binding-2 – binders of human FGF22 protein, dose response, FGF22 synaptogenesis inhibitor project, biophysical, thermal shift, cherry-pick retest; shares compounds with FGF22 binding-1; recombinant FGF22 thermal shift, SYPRO orange fluorescence; thermal shift activity, °C (ΔTm) at 38 µM; 1,000 compounds, 2% hits; AID 720646, 2013;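 active = fitted rise in melting shift crosses a set limit at or below the top valid dose tested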
# TSA no protein – compound-only thermal shift signal without protein, dose response, artefact control for FGF22 binder project, biochemical, cherry-picked samples, RT-PCR instrument; shares compounds with FGF22 binding-1; compound-only SYPRO orange thermal shift counter-screen, no protein; AC50, µM (highest dose often 38 µM); 1,000 compounds, 2% hits; AID 743019, 2013;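 active = rising signal whose fitted curve reaches the 0.54 level within the top valid dose, showing a melting point, actives reach about 13 µM in these data; inactive = the rest, including activity in the opposite direction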; note: value is where the raw curve crosses a fixed level and not half-maximal
# Active calls of the source: *; i = inactive; · = no result given; [ ] = remark or other dose.
SMILES,FN deposition inh,ERp5 inh,PDI turbidity,FGF22 binding-1,ARNT TACC3 PPI,MLL AF4-AF9 inh,FGF22 binding-2,TSA no protein
Cc1ccc(S(=O)(=O)N(C)C)cc1NC(=O)COC(=O)C1CC1,-3.2,4.8,5.3,-0.3,·,7.0,·,·
CCc1ccc(Nc2n[n+](-c3ccccc3)c(-c3c(Cl)cccc3Cl)s2)cc1,2.2,-4.2,2.7,-0.6,18.5,·,·,·
CCC(=O)NC(c1cccs1)c1cc([N+](=O)[O-])c2cccnc2c1OC (stereo not given),-1.5,2.9,6.5,-0.4,·,3.8,·,·
CC(=O)C1=C(O)C(=O)N(c2ccc(S(=O)(=O)Nc3nccs3)cc2)C1c1ccc(F)cc1 (stereo not given),-3.9,-0.2,0.3,1.7*,0.1,-9.6,-0.031,i
CCCN1C[C@H](C)[C@H](OC)CN(C)C(=O)c2cc(NC(=O)c3cnccn3)ccc2OC[C@@H]1C,3.9,5.9,·,1.4*,-9.5,-2.9,0.099,i
C[C@H](CO)N1C[C@H](C)[C@@H](CN(C)S(=O)(=O)c2cn(C)cn2)Oc2cc(C3=CCCC3)ccc2S1(=O)=O,-14.3,3.6,·,-0.2,-0.6,-3.8,·,·
C[C@H](CO)N1C[C@H](C)[C@@H](CN(C)C(=O)NC2CCCCC2)Oc2ccc(NC(=O)Nc3ccc(F)cc3)cc2C1=O,·,3.0,·,-0.4,-7.4,-0.9,·,·
CCn1c(-c2ccccc2)c(C(=O)CCl)c2ccccc21,-1.4,-3.3,-4.5,-0.1,-2.5,1.5,·,·
COc1ccc(C(=O)Nc2ccccc2C)cc1S(=O)(=O)N1CCOCC1,-7.9,7.3,18.1,-0.4,-5.0,1.0,·,·
O=C(N/N=C/c1cccc(O)c1)c1cc(-c2ccc3c(c2)OCO3)n[nH]1,-5.7,0.8,-2.5,1.9*,·,-3.5,0.085,i
CCOC(=O)[C@]12CCCC=C1N(Cc1ccccc1)C(=O)[C@H](CC(=O)NCC1CCCCC1)C2,-7.2,3.9,·,2.2*,·,-1.7,-0.08,i
Cn1cnc(CCNC(=O)C[C@@H]2CC[C@H]3[C@@H](COC[C@H](O)CN3C(=O)Nc3ccc(F)cc3)O2)c1,-10.1,6.1,·,0.1,-9.3,-0.2,·,·
Cc1noc(C)c1S(=O)(=O)N(C)C[C@H]1Oc2ccc(NS(=O)(=O)c3cccs3)cc2C(=O)N([C@@H](C)CO)C[C@H]1C,·,4.0,·,2.1*,-4.2,3.7,0.124,i
CCC(=O)N1CC2(C1)[C@H](c1ccccc1)[C@H](CO)N2C(=O)c1cccnc1,·,-1.2,·,0.0,·,-1.1,·,·
COCC#Cc1cnc2c(c1)C(=O)N([C@H](C)CO)C[C@H](C)[C@H](CN(C)C(=O)c1cnccn1)O2,·,-3.6,·,3.2*,7.1,-2.5,0.075,i
O=C(N/N=C/c1ccsc1)c1c[nH]c2ccccc12,5.9,-4.0,13.1,3.7*,5.4,-1.8,-0.063,i
COC(=O)Cc1n[nH]c(=O)c2ccccc12,·,5.1,-4.7,11.6*,-39.9,-5.2,-0.025,i
O=C(NNC(=O)c1ccccc1O)c1ccc(NS(=O)(=O)c2ccc(F)c(F)c2)cc1,4.2,2.6,4.4,1.8*,7.7,-3.3,-0.036,i
O=C(CSc1n[nH]c(=O)[nH]c1=O)NCC1CCCCC1,6.1,-0.8,1.5,-0.1,-12.2,0.2,·,·
C/C=C/c1cccc(-c2nc(C(=O)NCCN3CCCCC3)cc3c2[C@H](CCO)N([S@@](=O)C(C)(C)C)C3)c1,7.9,·,·,·,·,·,·,·
CC(C)n1c2ccccc2c2cc([N+](=O)[O-])ccc21,5.6,-1.4,-6.6,0.1,-2.0,5.1,·,·
CC(C)NC(=O)N(C)C[C@H]1OCCCC[C@@H](C)Oc2ccc(NC(=O)c3ccccc3)cc2C(=O)N([C@@H](C)CO)C[C@@H]1C,·,0.6,·,0.0,-16.8,-3.9,·,·
CN1CCN(C(=O)[C@H]2[C@H](CO)[C@H]3Cn4c(cccc4=O)[C@@H]2N3Cc2ccncc2)CC1,·,4.7,·,-0.1,-3.4,-0.2,·,·
O=C(NN=Cc1ccc(O)cc1O)c1ccccc1NS(=O)(=O)c1cccs1,-17.1,-5.1,7.6,1.9*,46.8*,16.7,0.241,i
C[C@H]1CN([C@@H](C)CO)S(=O)(=O)c2ccc(C#Cc3ccccc3F)cc2O[C@@H]1CN(C)C(=O)Cc1cccnc1,-5.0,0.7,·,8.3*,0.0,-1.9,0.111[42 µM],i
SMILES,FN deposition inh,ERp5 inh,PDI turbidity,FGF22 binding-1,ARNT TACC3 PPI,MLL AF4-AF9 inh,FGF22 binding-2,TSA no protein
Cc1ccc2c(c1)C1CN(C)CCC1N2S(=O)(=O)c1ccc(C(C)C)cc1 (stereo not given),-10.2,-12.9,-1.2,14.3*,3.9,10.3,-0.02,i
C[C@@H]1CN([C@H](C)CO)C(=O)c2cc(NS(=O)(=O)c3cccs3)ccc2O[C@@H](C)CCCCO[C@@H]1CN(C)S(=O)(=O)c1ccc(F)cc1,·,0.3,·,-0.6,-3.6,1.0,·,·
CC(C)(C)c1ccc(-n2nc(C(N)=O)c(O)cc2=O)cc1,-5.0,2.1,-10.4,0.3,·,-0.1,·,·
N#CC(C#N)=C1NC(N)=C(C#N)C(c2ccccc2)=C1C#N,-3.2,6.8,2.7,2.1*,·,-3.5,0.145,i
CCC(=O)N1[C@H](CO)[C@@H](c2ccccc2)[C@H]1CN(C)C(=O)CN1CCOCC1,1.0,-0.8,·,1.6*,-2.3,-2.0,-0.027,i
CN(C)C(=O)C[C@H]1C[C@@H]2c3cc(NC(=O)Nc4ccc(C(F)(F)F)cc4)ccc3O[C@@H]2[C@@H](CO)O1,-5.3,4.5,·,0.2,-2.0,6.3,·,·
Cn1c(-c2ccc(Cl)cc2)ccc(C#N)c1=O,·,·,-7.0,·,-6.7,·,·,·
C[C@H](CO)N1C[C@H](C)[C@@H](CN(C)C(=O)CN(C)C)Oc2cc(C3=CCCCC3)ccc2S1(=O)=O,-4.4,0.1,·,1.6*,-9.9,-1.4,0.122[42 µM],i
CS(=O)(=O)N1CCCCN2[C@@H](CO)[C@H](c3ccc(Br)cc3)[C@@H]2C1,·,0.4,·,-0.4,·,-6.3,·,·
CC(=O)N1[C@@H]2c3ccc(C4=CCCC4)c(=O)n3C[C@H]1[C@H](CO)[C@H]2C(=O)NC1CCCC1,·,1.3,·,·,·,-1.4,·,·
Cc1cccc(Cn2ncc(Cl)c(Cl)c2=O)c1,·,-0.4,0.3,38.9*,15.3,4.3,0.012,i
O=S(=O)(Nc1cccc(-n2cnnn2)c1)c1ccc(Cl)nc1,1.6,6.8,1.6,-0.1,3.0,-1.2,·,·
